ChEMBL document CHEMBL1137754, “Inhibitors of potassium channels KV1.3 and IK-1 as immunosuppressants” (Bioorg Med Chem Lett, 2009)
Calls of active or inactive are those of the source. The rule behind the calls is not given here.

Assays:
[1] = molecular target: T1, Potassium voltage-gated channel subfamily A member 3 (Homo sapiens, UniProt P22001); assay: Inhibition of cloned Kv1.3 channel expressed in mammalian cells by whole cell patch clamp assay; assay type: cell-based
How it was run: (§1)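 Whole-cell patch clamp recording, n ≥ 2 individual experiments per compound concentration using different cells. Dose–response curves used four or more concentrations.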

PBMC [2] = assay: Immunosuppressant activity in human effector memory T cells of PBMC assessed as inhibition of anti-CD3 antibody-induced cell proliferation by ELISA in presence of 5 uM IK1-blocker 5-(4-Chloro-benzenesulfonyl)-5,6-dihydro-dibenzo[b,d]azepin-7-one; assay type: functional, cell-based
How it was run: (§2)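 T_EM fraction of PBMCs stimulated with anti-CD3 antibody; proliferation dose–response curves for one channel blocker were run against a fixed background of a blocker of the other channel (IK-1 blocker, or 5 µM PAP-1 for Kv1.3). The read-out was EC50.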

PBMC [3] = assay: Immunosuppressant activity in human effector memory T cells of PBMC assessed as inhibition of anti-CD3 antibody-induced cell proliferation by ELISA; assay type: functional, cell-based
PBMC [4] = assay: Immunosuppressant activity in human effector memory T cells of PBMC assessed as inhibition of anti-CD3 antibody-induced cell proliferation by ELISA in presence of 5 uM IK1-blocker TRAM34; assay type: functional, cell-based; how it was run: as §2
PBMC [5] = assay: Immunosuppressant activity in human effector memory T cells of PBMC assessed as inhibition of anti-CD3 antibody-induced cell proliferation by ELISA in presence of 16.7 uM IK1-blocker 5-(4-Chloro-benzenesulfonyl)-5,6-dihydro-dibenzo[b,d]azepin-7-one; assay type: functional, cell-based; how it was run: as §2
[6] = molecular target: Intermediate conductance calcium-activated potassium channel protein 4 (Homo sapiens, UniProt O15554); assay: Inhibition of human cloned IK1 expressed in african green monkey COS7 cells by whole cell patch clamp assay; assay type: cell-based, COS-7
PBMC [7] = assay: Immunosuppressant activity in human effector memory T cells of PBMC assessed as inhibition of anti-CD3 antibody-induced cell proliferation by ELISA in presence of 5 uM IK1-blocker 5-(Toluene-4-sulfonyl)-5,6-dihydro-dibenzo[b,d]azepin-7-one; assay type: functional, cell-based; how it was run: as §2
[8] = molecular target: T1, Potassium voltage-gated channel subfamily A member 3; assay: Inhibition of cloned Kv1.3 channel expressed in mammalian cells at 2 uM by whole cell patch clamp assay; assay type: cell-based; how it was run: as §1
HaCaT [9] = assay: Inhibition of human HaCaT cell proliferation after 48 hrs; assay type: functional, cell-based
How it was run: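 HaCaT keratinocytes were seeded in KBM/10% FCS and held 24 h at 37 °C. Compounds diluted in KBM/FCS (final 1% DMSO) were added in triplicate and incubated 48 h.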

[10] = molecular target: T1, Potassium voltage-gated channel subfamily A member 3; assay: Inhibition of cloned Kv1.3 channel expressed in mammalian cells at 20 uM by whole cell patch clamp assay; assay type: cell-based; how it was run: as §1
[11] = molecular target: T1, Potassium voltage-gated channel subfamily A member 3; assay: Inhibition of cloned Kv1.3 channel expressed in mammalian cells at 20 uM by whole cell patch clamp assay
Mus musculus = assay: Antiinflammatory activity against oxazolone-induced delayed type hypersensitivity in mouse assessed as reduction in ear swelling at 1%, topically applied 30 mins post oxazolone challenge; assay type: functional; design: scale not given: the % may be the effect or the level left
How it was run: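 Mouse DTH ear-swelling model with oxazolone sensitization and challenge. A single topical dose at 1% in ethanol–DMSO 4:1 was applied 30 min after challenge. The read-out was ear swelling relative to a vehicle-treated group. Protopic (0.1%) served as positive control. Values are means of n = 5 animals per group.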

[12] = Cytotoxicity against human effector memory T cells of PBMC up to 50 uM; assay type: cell-based
HaCaT [13] = assay: (§3) Cytotoxicity against human HaCaT cells; assay type: cell-based; settings: hacat
PBMC [14] = assay: Immunosuppressant activity in human effector memory T cells of PBMC assessed as inhibition of anti-CD3 antibody-induced cell proliferation by ELISA in presence of 5 uM Kv1.3-blocker PAP1; assay type: functional, cell-based; how it was run: as §2
HaCaT [15] = assay: Cytotoxicity against human HaCaT cells up to 50 uM; assay type: cell-based
[16] = as §3; assay type: cell-based; settings: HaCaT cells, read-out: LD50 (the source's name)
[17] = Cytotoxicity against human effector memory T cells of PBMC; assay type: cell-based, T-cell; settings: effector memory T cells from PBMC, read-out: LD50 (the source's name)

T1 sequence (P22001 whole entry): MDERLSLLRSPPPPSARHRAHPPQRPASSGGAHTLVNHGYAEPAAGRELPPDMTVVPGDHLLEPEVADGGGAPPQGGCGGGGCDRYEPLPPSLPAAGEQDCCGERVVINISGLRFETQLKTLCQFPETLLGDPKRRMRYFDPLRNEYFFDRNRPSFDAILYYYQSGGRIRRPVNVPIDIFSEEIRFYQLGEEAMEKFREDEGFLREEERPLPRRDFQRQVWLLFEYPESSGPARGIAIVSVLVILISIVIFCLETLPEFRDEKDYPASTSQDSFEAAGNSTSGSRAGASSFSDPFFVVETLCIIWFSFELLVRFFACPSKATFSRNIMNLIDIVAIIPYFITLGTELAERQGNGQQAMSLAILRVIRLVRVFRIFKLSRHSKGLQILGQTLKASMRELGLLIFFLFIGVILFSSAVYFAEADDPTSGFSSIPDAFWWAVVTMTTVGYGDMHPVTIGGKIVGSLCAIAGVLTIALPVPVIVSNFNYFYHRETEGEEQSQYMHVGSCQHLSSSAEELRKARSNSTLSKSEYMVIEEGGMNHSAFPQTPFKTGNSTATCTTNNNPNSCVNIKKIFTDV
Intermediate conductance calcium-activated potassium channel protein 4, sequence (O15554 whole entry): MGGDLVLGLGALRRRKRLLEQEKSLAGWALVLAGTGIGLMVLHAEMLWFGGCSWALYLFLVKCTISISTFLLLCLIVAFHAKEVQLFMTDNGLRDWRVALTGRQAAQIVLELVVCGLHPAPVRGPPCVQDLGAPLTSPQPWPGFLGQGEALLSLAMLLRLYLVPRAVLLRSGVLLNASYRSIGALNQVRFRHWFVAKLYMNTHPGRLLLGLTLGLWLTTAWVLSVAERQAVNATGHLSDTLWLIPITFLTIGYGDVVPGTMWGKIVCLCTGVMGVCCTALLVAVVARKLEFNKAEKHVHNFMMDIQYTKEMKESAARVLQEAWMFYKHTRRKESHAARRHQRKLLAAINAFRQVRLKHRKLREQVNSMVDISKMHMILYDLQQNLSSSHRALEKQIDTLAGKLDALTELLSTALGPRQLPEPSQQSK

O=C1CN(S(=O)(=O)c2ccc([N+](=O)[O-])cc2)c2ccccc2-c2ccccc21
IC50 [1]: > 10 µM

O=c1ccc2c(OCCCCOc3ccccc3)c3ccoc3cc2o1
EC50 (PBMC [2]): 1.2 µM | EC50 (PBMC [3]): 25 µM | EC50 (PBMC [4]): 0.43 µM | EC50 (PBMC [5]): 0.5 µM | IC50 [6]: 10 µM | EC50 (PBMC [7]): 0.4 µM

COc1cccc(C(=O)C2c3ccccc3-c3ccccc3N2C(=O)c2ccco2)c1 (configuration not stated)
inhibition [8]: 30%

O=C(CCc1ccccc1)C1c2ccccc2-c2ccccc2N1C(=O)c1ccco1 (configuration not stated)
inhibition [8]: 15%

O=C(c1ccc2c(c1)OCO2)C1c2ccccc2-c2ccccc2N1C(=O)c1ccco1 (configuration not stated)
inhibition [8]: 8%

CCCC(C)C(=O)N1c2ccccc2-c2ccccc2C1c1cccs1 (configuration not stated)
inhibition [8]: 59% | IC50 [1]: < 2 µM

O=C(c1cc(F)ccc1F)N1c2ccccc2-c2ccccc2C1c1cccs1 (configuration not stated)
inhibition [8]: 27%

COc1ccc(C(=O)C2c3ccccc3-c3ccccc3N2C(=O)c2ccco2)cc1 (configuration not stated)
inhibition [8]: 13%

O=C(c1ccc[nH]1)C1c2ccccc2-c2ccccc2N1C(=O)c1ccco1 (configuration not stated)
inhibition [8]: 15%

O=c1c2ccccc2c2ccccc2n1CCn1cccc1
EC50 (HaCaT [9]): 2.3 µM | inhibition [10]: 57% | inhibition [11]: 57%

Cc1ccc(S(=O)(=O)N2CC(=O)c3ccccc3-c3ccccc32)cc1
Activity (Mus musculus): 20% | Activity [12]: Non-toxic | Activity (PBMC [3]): inactive | Activity (HaCaT [13]): Non-toxic | IC50 [1]: 5.8 µM | EC50 (HaCaT [9]): 8.4 µM | IC50 [6]: 2.1 µM | EC50 (PBMC [14]): 2.5 µM | Activity (HaCaT [15]): Non-toxic

O=c1[nH]c2ccccc2c2ccccc12
inhibition [11]: 12%

Clc1ccccc1C(c1ccccc1)(c1ccccc1)n1cccn1
Activity (PBMC [3]): inactive | IC50 [1]: 5 µM | EC50 (HaCaT [9]): 40 µM | EC50 (PBMC [14]): 0.025 µM

Cc1ccc(C(=O)N2CC(=O)c3ccccc3-c3ccccc32)cc1
IC50 [1]: 4 µM | IC50 [6]: 16 µM

O=C(CCC1CCCC1)C1c2ccccc2-c2ccccc2N1C(=O)c1ccco1 (configuration not stated)
inhibition [8]: 11%

O=C1CN(C(=O)c2cccc(Cl)c2)c2ccccc2-c2ccccc21
IC50 [1]: 3.4 µM | IC50 [6]: 1.3 µM

O=C(O)C(=O)C1c2ccccc2-c2ccccc2N1C(=O)c1ccco1 (configuration not stated)
inhibition [8]: 41%

CC(=O)N1c2ccccc2-c2ccccc2C1c1c[nH]c2ccccc12 (configuration not stated)
IC50 [1]: 5 µM

O=C1CN(S(=O)(=O)c2cccc(Cl)c2)c2ccccc2-c2ccccc21
IC50 [1]: 3.6 µM

O=C1CN(S(=O)(=O)c2cccs2)c2ccccc2-c2ccccc21
IC50 [1]: 13 µM | IC50 [6]: 2.4 µM

Clc1ccccc1C(c1ccccc1)(c1ccccc1)n1ccnc1 [CLOTRIMAZOLE]
Activity (Mus musculus): 20% | CC50 [16]: 40 µM | IC50 [1]: 6 µM | EC50 (HaCaT [9]): 15 µM | CC50 [17]: 40 µM
